The source made the active and inactive calls. The calls are words filed in the database; no cut-off is given here.
Legend:
[1] = biological target: T1, Protein-glutamine gamma-glutamyltransferase K (Homo sapiens) (UniProt P22735); assay: Inhibition of human transglutaminase 1 using ((benzyloxy)carbonyl)-L-glutaminyl-L-serine peptide substrate assessed as Kinh/Ki ratio by GDH coupled assay
T1 sequence (whole entry): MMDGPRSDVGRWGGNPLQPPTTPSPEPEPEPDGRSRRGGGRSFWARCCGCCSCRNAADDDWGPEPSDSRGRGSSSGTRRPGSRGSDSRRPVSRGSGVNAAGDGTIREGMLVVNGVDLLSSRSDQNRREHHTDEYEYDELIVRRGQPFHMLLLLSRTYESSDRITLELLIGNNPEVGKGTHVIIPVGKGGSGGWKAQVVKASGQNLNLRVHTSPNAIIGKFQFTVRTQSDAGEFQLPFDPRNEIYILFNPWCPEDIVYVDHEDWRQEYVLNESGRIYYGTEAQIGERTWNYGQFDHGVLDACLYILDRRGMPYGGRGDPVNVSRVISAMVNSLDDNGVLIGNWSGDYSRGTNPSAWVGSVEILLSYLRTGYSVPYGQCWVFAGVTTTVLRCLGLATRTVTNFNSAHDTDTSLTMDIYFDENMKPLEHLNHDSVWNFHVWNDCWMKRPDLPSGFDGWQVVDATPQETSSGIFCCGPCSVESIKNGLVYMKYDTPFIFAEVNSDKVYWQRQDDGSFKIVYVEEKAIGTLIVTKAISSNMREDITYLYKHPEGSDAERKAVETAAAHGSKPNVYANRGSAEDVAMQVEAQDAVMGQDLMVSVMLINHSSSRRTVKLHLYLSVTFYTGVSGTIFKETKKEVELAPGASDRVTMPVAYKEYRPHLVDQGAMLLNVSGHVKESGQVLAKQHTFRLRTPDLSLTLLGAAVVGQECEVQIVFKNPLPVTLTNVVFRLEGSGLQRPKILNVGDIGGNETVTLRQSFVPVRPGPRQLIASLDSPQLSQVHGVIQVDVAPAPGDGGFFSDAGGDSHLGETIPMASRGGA
Method in brief: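 Recombinant His-tagged human TG1 from E. coli Rosetta 2 pLysS, final ~0.37 μM, in 200 mM MOPS pH 7.2, 5 mM CaCl2, 10 mM α-ketoglutarate, 300 μM NADH, 36 U/mL GDH. Z-Gln-Ser at 20/40 mM. Inhibitors typically at 100/33.3/11.1/3.7 μM (1% DMSO), added after ≥5 min enzyme pre-equilibration. NADH loss read at 340 nm; progress curves fitted to exponential decay, kinh/Ki from irreversible model.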

[2] = biological target: T2, Protein-glutamine gamma-glutamyltransferase (Homo sapiens) (UniProt P21980); assay: Inhibition of human transglutaminase 2 using ((benzyloxy)carbony l)-L-glutaminylglycine peptide substrate assessed as Kinh/Ki ratio by GDH coupled assay
T2 sequence (whole entry): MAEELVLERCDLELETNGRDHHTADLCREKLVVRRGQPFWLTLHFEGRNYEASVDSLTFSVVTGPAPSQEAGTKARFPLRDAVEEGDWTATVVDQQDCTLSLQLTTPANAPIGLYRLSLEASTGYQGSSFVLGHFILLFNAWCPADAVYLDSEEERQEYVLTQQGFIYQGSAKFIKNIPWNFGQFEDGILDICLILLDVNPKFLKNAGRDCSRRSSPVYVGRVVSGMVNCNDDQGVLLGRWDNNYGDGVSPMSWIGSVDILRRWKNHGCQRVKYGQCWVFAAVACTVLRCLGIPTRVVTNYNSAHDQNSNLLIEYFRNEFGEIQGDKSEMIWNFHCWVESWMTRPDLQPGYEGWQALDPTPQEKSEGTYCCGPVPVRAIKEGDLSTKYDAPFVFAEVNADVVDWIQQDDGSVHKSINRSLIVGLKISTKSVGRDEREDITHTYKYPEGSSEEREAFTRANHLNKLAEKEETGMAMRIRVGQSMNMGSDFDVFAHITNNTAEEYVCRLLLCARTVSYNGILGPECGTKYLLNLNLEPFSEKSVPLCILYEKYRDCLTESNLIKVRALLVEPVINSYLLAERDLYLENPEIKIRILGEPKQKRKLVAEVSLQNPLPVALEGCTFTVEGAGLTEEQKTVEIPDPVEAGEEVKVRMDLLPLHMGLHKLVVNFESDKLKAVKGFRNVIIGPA
Method in brief: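 Human TG2 (V224G variant) or codon-optimized murine TG2, E. coli-expressed, final ~0.34 and 0.22 μM respectively. Buffer: 200 mM MOPS pH 7.2, 5 mM CaCl2, 10 mM α-ketoglutarate, 300 μM NADH, 36 U/mL bovine GDH. Z-Gln-Gly at 10/20 mM. Inhibitors typically at 100/33.3/11.1/3.7 μM, 1% DMSO, added after ≥5 min pre-equilibration. A340 progress curves fitted to exponential decay; kinh/Ki from irreversible inhibition model.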

Structure (SMILES) | Ratio [1] | Ratio [2]
CO[C@@H]1C[C@@H](C(=O)NC[C@@H]2CC(Br)=NO2)N(C(=O)OCc2cnc3ccccc3c2)C1 | 7.7 | 10.4
O=C(NC[C@@H]1CC(Br)=NO1)[C@@H]1C[C@H](c2ccccc2)CN1C(=O)OCc1cnc2ccccc2c1 | 17.2 | 17.7
O=C(NC[C@@H]1CC(Br)=NO1)[C@@H]1CCCN1C(=O)OCc1cccc(F)c1 | 5.6 | 3.9
C#CCO[C@@H]1C[C@@H](C(=O)NC[C@@H]2CC(Br)=NO2)N(C(=O)OCc2cnc3ccccc3c2)C1 | 7.1 | 10.1
O=C(NC[C@@H]1CC(Br)=NO1)[C@@H]1CCN1C(=O)OCc1cnc2ccccc2c1 | 13.6 | 14.4
O=C(N[C@@H]1C[C@@H](C(=O)NC[C@@H]2CC(Br)=NO2)N(C(=O)OCc2cnc3ccccc3c2)C1)c1cccc(O)c1 | 18.1 | 36.2
O=C(NC[C@@H]1CC(Br)=NO1)[C@@H]1CCCN1C(=O)OCc1cnc2ccccc2n1 | 15.4 | 1.6
C[C@H](OC(=O)N1CCC[C@H]1C(=O)NC[C@@H]1CC(Br)=NO1)c1ccc2ccccc2c1 | 11.5 | 9
O=C(NC[C@@H]1CC(Br)=NO1)[C@@H]1CCCN1C(=O)OCc1ccnc2ccccc12 | 12 | 2
O=C(NC[C@@H]1CC(Br)=NO1)[C@@H]1CCCN1C(=O)OCc1ccccn1 | 1.6 | 1.2
N[C@@H]1C[C@@H](C(=O)NC[C@@H]2CC(Br)=NO2)N(C(=O)OCc2cnc3ccccc3c2)C1 | 3.1 | 2.6
O=C(NC[C@@H]1CC(Br)=NO1)[C@@H]1CCCN1C(=O)OCc1cccc(OCc2ccccc2)c1 | 3.9 | 4.8
O=C(NC[C@@H]1CC(Br)=NO1)[C@@H]1CCCCN1C(=O)OCc1cnc2ccccc2c1 | 22.2 | 12
O=C(NC[C@@H]1CC(Br)=NO1)[C@@H]1C[C@@H](c2ccc(Cl)cc2)CN1C(=O)OCc1cnc2ccccc2c1 | 15.4 | 12
C[C@@]1(C(=O)NC[C@@H]2CC(Br)=NO2)CCCN1C(=O)OCc1cnc2ccccc2c1 | 2.4 | 2
O=C(C[C@@H]1CCCN1C(=O)OCc1cnc2ccccc2c1)NC[C@@H]1CC(Br)=NO1 | 1.3 | 1.3
O=C(NC[C@@H]1CC(Br)=NO1)[C@@H]1CCCN1C(=O)OCc1ccncc1 | 10.8 | 2.6
C[C@H](OC(=O)N1CCC[C@@H]1C(=O)NC[C@@H]1CC(Br)=NO1)c1ccc2ccccc2c1 | 5.1 | 2.9
O=C(NC[C@@H]1CC(Br)=NO1)[C@@H]1CCN(C(=O)OCc2cnc3ccccc3c2)C1 | 25.8 | 8.8
O=C(NC[C@@H]1CC(Br)=NO1)[C@@H]1C[C@@H](NC(=O)C2(C(=O)O)CCC2)CN1C(=O)OCc1cnc2ccccc2c1 | 11.6 | 14.8

Other lines, results leading:

Ratio [1] | Ratio [2] | Structure (SMILES)
8.7 | 3.7 | C[C@H](OC(=O)N1CCC[C@@H]1C(=O)NC[C@@H]1CC(Br)=NO1)c1cnc2ccccc2c1
38.7 | 52.2 | O=C(NC[C@@H]1CC(Br)=NO1)[C@@H]1C[C@@H](c2cccc(O)c2)CN1C(=O)OCc1cnc2ccccc2c1
6.7 | 7.3 | O=C(NC[C@@H]1CC(Br)=NO1)[C@@H]1C[C@@H](F)CN1C(=O)OCc1cnc2ccccc2c1
1.7 | inactive | COc1cccc(COC(=O)N2CCC[C@H]2C(=O)NC[C@@H]2CC(Br)=NO2)c1OC
inactive | inactive | O=C(NC[C@@H]1CC(Br)=NO1)[C@@H]1CCCN1C(=O)OCc1nc2ccccc2[nH]1
23.1 | 10.2 | O=C(NC[C@@H]1CC(Br)=NO1)[C@@H]1C[C@@H](Cc2ccccc2)CN1C(=O)OCc1cnc2ccccc2c1
7.6 | 6.4 | C#Cc1ccc(COC(=O)N2CCC[C@H]2C(=O)NC[C@@H]2CC(Br)=NO2)cc1
4.3 | 4.6 | O=C(NC[C@@H]1CC(Br)=NO1)[C@@H]1CCCN1C(=O)OCc1cccnc1
4.5 | 4.1 | O=C(NC[C@@H]1CC(Br)=NO1)[C@@H]1CCCN1C(=O)OCc1ccccc1
48 | 18.4 | O=C(NC[C@@H]1CC(Br)=NO1)[C@@H]1C[C@@H](c2c[nH]c3ccc(F)cc23)CN1C(=O)OCc1cnc2ccccc2c1
29.5 | 33.8 | O=C(NC[C@@H]1CC(Br)=NO1)[C@@H]1C[C@@H](c2ccccc2O)CN1C(=O)OCc1cnc2ccccc2c1
18.9 | 11.1 | O=C(NC[C@@H]1CC(Br)=NO1)[C@@H]1C=C(c2ccccc2)CN1C(=O)OCc1cnc2ccccc2c1
41.7 | 25.3 | O=C(NC[C@@H]1CC(Br)=NO1)[C@@H]1C[C@@H](c2cccc(Cl)c2)CN1C(=O)OCc1cnc2ccccc2c1
2.3 | 2.5 | CC(C)(C)OC(=O)N1CCC[C@H]1C(=O)NC[C@@H]1CC(Br)=NO1
0.85 | inactive | Cn1c(COC(=O)N2CCC[C@H]2C(=O)NC[C@@H]2CC(Br)=NO2)nc2ccccc21
12 | 15.7 | O=C(N[C@@H]1C[C@@H](C(=O)NC[C@@H]2CC(Br)=NO2)N(C(=O)OCc2cnc3ccccc3c2)C1)c1cnccn1
24.6 | 25.8 | O=C(N[C@@H]1C[C@@H](C(=O)NC[C@@H]2CC(Br)=NO2)N(C(=O)OCc2cnc3ccccc3c2)C1)c1ccccc1
0.7 | 2.4 | C#CCOC(=O)N1CCC[C@H]1C(=O)NC[C@@H]1CC(Br)=NO1
37.1 | 37.1 | O=C(N[C@@H]1C[C@@H](C(=O)NC[C@@H]2CC(Br)=NO2)N(C(=O)OCc2cnc3ccccc3c2)C1)c1ccccc1O

Source: ChEMBL document CHEMBL3351998, “Discovery of potent and specific dihydroisoxazole inhibitors of human transglutaminase 2” (J Med Chem, 2014)
